Measurements taken from ChEMBL document CHEMBL2029236, “Tubulin binding, protein-bound conformation in solution, and antimitotic cellular profiling of noscapine and its derivatives” (J Med Chem, 2012).
The source made the active and inactive calls. The calls are words filed in the database; no cut-off is given here.

Experiments:
[1] = Antiproliferative activity against human Hep3B after 72 hrs by CellTiter Glo assay; format: functional, Hep 3B2
Outline: (§1)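 Cell viability assay in hepatocellular carcinoma cell lines; IC50 values derived from concentration–response data and reported in nM.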

[2] = Cell cycle arrest in human PLC/PRF/5 cells assessed as accumulation at sub-G1 phase after 24 hrs by FACS analysis (reference value: 1.4%); format: functional, cell-based
[3] = Antiproliferative activity against human MHCC97H after 72 hrs by CellTiter Glo assay; format: functional; outline: as §1
SNU-398 [4] = assay: Cell cycle arrest in human SNU398 cells assessed as accumulation at G2 phase after 24 hrs by FACS analysis (reference value: 38.2%); format: functional
[5] = Antiproliferative activity against human SNU182 after 72 hrs by CellTiter Glo assay; format: functional, cell-based; conditions: SNU-182, 72 h; outline: as §1
[6] = Antiproliferative activity against human PLC/PRF/5 cells; format: functional, cell-based; outline: as §1
[7] = Antiproliferative activity against human JHH4 after 72 hrs by CellTiter Glo assay; format: functional; outline: as §1
Huh-7 = assay: Antiproliferative activity against human HuH7 after 72 hrs by CellTiter Glo assay; format: functional, cell-based; conditions: Huh-7, 72 h; outline: as §1
SNU-387 = assay: Antiproliferative activity against human SNU387 after 72 hrs by CellTiter Glo assay; format: functional, cell-based; conditions: SNU-387, 72 h; outline: as §1
SNU-449 = assay: Antiproliferative activity against human SNU449 after 72 hrs by CellTiter Glo assay; format: functional, cell-based; conditions: SNU-449, 72 h; outline: as §1
SNU-423 = assay: Antiproliferative activity against human SNU423 after 72 hrs by CellTiter Glo assay; format: functional, cell-based; conditions: SNU-423, 72 h; outline: as §1
SNU-398 [8] = assay: Antiproliferative activity against human SNU398 cells; format: functional, cell-based; outline: as §1
SMMC-7721 = assay: Antiproliferative activity against human SMMC7721 after 72 hrs by CellTiter Glo assay; format: functional, cell-based; conditions: SMMC-7721, 72 h; outline: as §1
[9] = Antiproliferative activity against human JHH7 after 72 hrs by CellTiter Glo assay; format: functional; outline: as §1
SNU-398 [10] = assay: Cell cycle arrest in human SNU398 cells assessed as accumulation at G1 phase after 24 hrs by FACS analysis (reference value: 55.8%); format: functional
HepG2 = assay: Antiproliferative activity against human HepG2 after 72 hrs by CellTiter Glo assay; format: functional, cell-based; conditions: HepG2, 72 h; outline: as §1
Bel-7402 = assay: Antiproliferative activity against human Bel7402 after 72 hrs by CellTiter Glo assay; format: functional, cell-based; conditions: Bel-7402, 72 h; outline: as §1
[11] = Antiproliferative activity against human JHH2 after 72 hrs by CellTiter Glo assay; format: functional; outline: as §1
[12] = Cell cycle arrest in human PLC/PRF/5 cells assessed as accumulation at G2 phase after 24 hrs by FACS analysis (reference value: 26.1%); format: functional, cell-based
[13] = Cell cycle arrest in human PLC/PRF/5 cells assessed as accumulation at G1 phase after 24 hrs by FACS analysis (reference value: 66.8%); format: functional, cell-based
SNU-475 = assay: Antiproliferative activity against human SNU475 after 72 hrs by CellTiter Glo assay; format: functional, cell-based; conditions: SNU-475, 72 h; outline: as §1
[14] = Antiproliferative activity against human PLC/PRF/5 after 72 hrs by CellTiter Glo assay; format: functional; conditions: PLC-PRF-5, 72 h; outline: as §1
SNU-398 [15] = assay: Antiproliferative activity against human SNU398 after 72 hrs by CellTiter Glo assay; format: functional, cell-based; conditions: SNU-398, 72 h; outline: as §1
Bos taurus [16] = species on record: Bos taurus; assay: Binding affinity to calf brain tubulin assessed as increase in fluorescence at 10 uM by fluorometry relative to control
Outline: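 Fluorescence emission spectra of 10 μM ligand with and without 10 μM tubulin in 10 mM sodium phosphate, 0.1 mM GTP, pH 7.0, 25 °C. Emission intensity (425 nm maximum) and anisotropy were compared between bound and unbound ligand.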

[17] = Cell cycle arrest in human PLC/PRF/5 cells assessed as accumulation at G1 phase at 2 uM after 24 hrs by FACS analysis (reference value: 66.8%); format: functional, cell-based
[18] = Cell cycle arrest in human PLC/PRF/5 cells assessed as accumulation at sub-G1 phase at 2 uM after 24 hrs by FACS analysis (reference value: 1.4%); format: functional, cell-based
[19] = Cell cycle arrest in human PLC/PRF/5 cells assessed as accumulation at G2 phase at 2 uM after 24 hrs by FACS analysis (reference value: 26.1%); format: functional, cell-based
SNU-398 [20] = assay: Cell cycle arrest in human SNU398 cells assessed as accumulation at G2 phase at 2 uM after 24 hrs by FACS analysis (reference value: 38.2%); format: functional
SNU-398 [21] = assay: Cell cycle arrest in human SNU398 cells assessed as accumulation at G1 phase at 2 uM after 24 hrs by FACS analysis (reference value: 55.8%); format: functional
SNU-398 [22] = assay: Cell cycle arrest in human SNU398 cells assessed as accumulation at sub-G1 phase at 2 uM after 24 hrs by FACS analysis (reference value: 1.2%); format: functional
Bos taurus [23] = species on record: Bos taurus; assay: Binding affinity to calf brain tubulin alpha/beta heterodimer assessed as increase in proton signal at […] by STD NMR analysis
Outline: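 STD NMR with freshly prepared tubulin α/β heterodimer. Ligand:protein molar ratio 30:1 ([…], […]). Read-out: enhancement of ligand proton signals in STD spectra versus an off-resonance reference spectrum acquired without protein irradiation.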

SNU-398 [24] = assay: Cell cycle arrest in human SNU398 cells assessed as accumulation at sub-G1 phase at 100 nM after 24 hrs by FACS analysis (reference value: 1.2%); format: functional
SNU-398 [25] = assay: Cell cycle arrest in human SNU398 cells assessed as accumulation at G1 phase at 100 nM after 24 hrs by FACS analysis (reference value: 55.8%); format: functional
[26] = Cell cycle arrest in human PLC/PRF/5 cells assessed as accumulation at G1 phase at 100 nM after 24 hrs by FACS analysis (reference value: 66.8%); format: functional, cell-based
[27] = Cell cycle arrest in human PLC/PRF/5 cells assessed as accumulation at G2 phase at 100 nM after 24 hrs by FACS analysis (reference value: 26.1%); format: functional, cell-based
[28] = Cell cycle arrest in human PLC/PRF/5 cells assessed as accumulation at sub-G1 phase at 100 nM after 24 hrs by FACS analysis (reference value: 1.4%); format: functional, cell-based
SNU-398 [29] = assay: Cell cycle arrest in human SNU398 cells assessed as accumulation at G2 phase at 100 nM after 24 hrs by FACS analysis (reference value: 38.2%); format: functional
Bos taurus [30] = species on record: Bos taurus; assay: Inhibition of calf brain tubulin assembly at 10 uM by fluorometry in presence of gossipol
Bos taurus [31] = species on record: Bos taurus; assay: Inhibition of calf brain tubulin assembly at 10 uM by fluorometry in presence of podophyllotoxin
Bos taurus [32] = species on record: Bos taurus; assay: Binding affinity to calf brain tubulin assessed as binding constant by fluorometry; format: tissue-based
Outline: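 Fluorescence titration in 10 mM sodium phosphate, 0.1 mM GTP, pH 7.0, 25 °C. Ligand at 5 μM was titrated with tubulin up to 100 μM. Bound and free ligand were quantified from the change in ligand fluorescence. Binding constant fitted assuming a single site, 1:1 stoichiometry and 0.87 sites per dimer. Average of five experiments.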

Bos taurus [33] = species on record: Bos taurus; assay: Inhibition of calf brain tubulin assembly at 10 uM by fluorometry in presence of pironetin
Bos taurus [34] = species on record: Bos taurus; assay: Inhibition of calf brain tubulin assembly at 10 uM by fluorometry in presence of nocodazole
Bos taurus [35] = species on record: Bos taurus; assay: Inhibition of calf brain tubulin assembly at 10 uM by fluorometry in presence of noscapine
Bos taurus [36] = species on record: Bos taurus; assay: Inhibition of calf brain tubulin assembly at 10 uM by fluorometry in presence of isohomohalichondrin
Bos taurus [37] = species on record: Bos taurus; assay: Inhibition of calf brain tubulin assembly at 10 uM by fluorometry in presence of vinblastine

Row | Compound | IC50 [1] | IC50 [3] | IC50 [5] | IC50 [6] | IC50 [7] | IC50 (Huh-7) | IC50 (SNU-387) | IC50 (SNU-449) | IC50 (SNU-423) | IC50 (SNU-398 [8]) | IC50 (SMMC-7721) | IC50 [9] | IC50 (HepG2) | IC50 (Bel-7402) | IC50 [11] | IC50 (SNU-475) | IC50 [14] | IC50 (SNU-398 [15]) | Activity (Bos taurus [16]) | Activity [17] | also measured
1 | CC[C@]1(O)C[C@H]2CN(CCc3c([nH]c4ccccc34)[C@@](C(=O)OC)(c3cc4c(cc3OC)N(C=O)[C@H]3[C@@](O)(C(=O)OC)[C@H](OC(C)=O)[C@]5(CC)C=CCN6CC[C@]43[C@@H]65)C2)C1 [VINCRISTINE] | > 100 nM | 21.2 nM | 35.9 nM | 12.7 nM | 7.2 nM | 20 nM | 40.9 nM | > 100 nM | 18.4 nM | 46.7 nM | 6.5 nM | 28.2 nM | > 100 nM | 4.2 nM | > 100 nM | 29.3 nM | 22.1 nM | < 0.13 nM |  |  | Activity [2]: 11.8%; Activity (SNU-398 [4]): 64.5%; Activity (SNU-398 [10]): 17.1%; Activity [12]: 68.4%; Activity [13]: 12.2%
2 | COc1ccc2c(c1O)C(=O)O[C@@H]2[C@H]1c2c(cc3c(c2OC)OCO3)CCN1C |  |  |  | > 2000 nM |  |  |  |  |  | > 2000 nM |  |  |  |  |  |  |  |  | inactive | 62.8% | Activity [18]: 8.7%; Activity [19]: 23.3%; Activity (SNU-398 [20]): 47.8%; Activity (SNU-398 [21]): 33.5%; Activity (SNU-398 [22]): 15.2%
3 | COc1ccc2c(c1OC)C(=O)O[C@@H]2[C@H]1c2c(cc3c(c2OC)OCO3)CCN1C [NOSCAPINE] | > 1000 nM | > 1000 nM | > 1000 nM | > 2000 nM | > 1000 nM | > 1000 nM | > 1000 nM | > 1000 nM | > 1000 nM | > 2000 nM | > 1000 nM | > 1000 nM | > 1000 nM | > 1000 nM | > 1000 nM | > 1000 nM | > 1000 nM | > 1000 nM | inactive | 65.5% | inhibition (Bos taurus [23]): Active; Activity [18]: 1.5%; Activity [19]: 27.1%; Activity (SNU-398 [20]): 30.3%; Activity (SNU-398 [21]): 66%; Activity (SNU-398 [22]): 1%
4 | C/C(=C\c1csc(C)n1)[C@@H]1C[C@@H]2O[C@]2(C)CCC[C@H](C)[C@H](O)[C@@H](C)C(=O)C(C)(C)[C@@H](O)CC(=O)O1 [PATUPILONE] | > 100 nM | 6.7 nM | 22.3 nM | 3.8 nM | 1.8 nM | 4.5 nM | 20 nM | 19.9 nM | 10.3 nM | 5 nM | 2.3 nM | 14.8 nM | 44.7 nM | 0.9 nM | 61.3 nM | 11.6 nM | 12.7 nM | 2.9 nM |  |  | Activity (SNU-398 [24]): 11.8%; Activity (SNU-398 [25]): 13.7%; Activity [26]: 5.4%; Activity [27]: 56.3%; Activity [28]: 5.1%; Activity (SNU-398 [29]): 70.1%
5 | COC(=O)Nc1nc2cc(C(=O)c3cccs3)ccc2[nH]1 |  |  |  |  |  |  |  |  |  |  |  |  |  |  |  |  |  |  |  |  | inhibition (Bos taurus [30]): Active; inhibition (Bos taurus [31]): Active; Activity (Bos taurus [32]): 4 ×10⁵ /M; inhibition (Bos taurus [33]): Active; inhibition (Bos taurus [34]): inactive; inhibition (Bos taurus [35]): Active; inhibition (Bos taurus [36]): Active; inhibition (Bos taurus [37]): Active
